Reference: ChEMBL document CHEMBL1275449, “Potent in vitro antifungal activities of naturally occurring acetylenic acids” (Antimicrob Agents Chemother, 2008)
≈ marks a conversion by molar mass, not a printed value. Calls of active or inactive are those of the source. The rule behind the calls is not given here.

Experiments:
Nakaseomyces glabratus = experiment: Antifungal activity against Candida glabrata ATCC 90030 at 178.3 uM after 48 hrs by CLSI method; format: functional, organism-based
How it was run: (§1)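 Candida inocula came from 24–72-h SD agar colonies suspended in saline. They were diluted by OD630 standard curve into RPMI 1640 (0.2% dextrose, 0.03% glutamine, 0.165 M MOPS, pH 7.0) to 1.5 × 10³ CFU/ml. Compounds were run as 11 twofold dilutions in 20% DMSO-saline, in duplicate, at 35°C for 48 h, with OD530 read before and after. Percent growth at the top concentration, IC50, MIC, and MFC (SD agar plating) were derived.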

Candida tropicalis [1] = experiment: Antifungal activity against Candida tropicalis ATCC 750 at 178.3 uM after 48 hrs by CLSI method; format: functional, organism-based
How it was run: (§2)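 Yeast suspensions made from 3-5 colonies off 24-72 h SD agar plates in saline. They were diluted by OD630 standard curve in RPMI 1640 (0.2% dextrose, 0.03% glutamine, 0.165 M MOPS, pH 7.0) to 1.5 × 10³ CFU/ml. Twofold dilutions (11 concentrations, 20% DMSO-saline) run in duplicate. OD530 read before and after 35°C, 48 h. Line values are top test concentrations; no-growth endpoints give MIC/MFC.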

Mus musculus = experiment: Toxicity in mouse up to 34 umol/kg/day, ip for 3 days; format: organism-based; conditions: in vivo, 72 h
Pichia kudriavzevii = experiment: Antifungal activity against Candida krusei ATCC 6258 after 48 hrs by CLSI method; format: functional, organism-based; conditions: ATCC 6258, 48 h; how it was run: as §1
SK-MEL = experiment: Cytotoxicity against human SK-MEL cells up to 32 uM by neutral red method; format: cell-based
How it was run: (§3)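 Neutral red uptake cytotoxicity, top concentration 32 μM.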

Candida albicans [2] = experiment: Antifungal activity against Candida albicans ATCC 14053 after 48 hrs by CLSI method; format: functional, organism-based; conditions: ATCC 14053, 48 h
How it was run: (§4)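 CLSI broth microdilution. Colonies from 24–72 h SD agar suspended in saline and sized by OD630 standard curve. Inoculum 1.5 × 10³ CFU/ml (final) in RPMI 1640 (0.2% dextrose, 0.03% glutamine, 0.165 M MOPS, pH 7.0). Twofold dilutions (11 levels) from 20% DMSO-saline, in duplicate. 35°C for 48 h, OD530 read before and after. IC50 fitted from % growth. MIC: no detectable growth. MFC: subculture onto SD agar.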

Aspergillus flavus = experiment: Antifungal activity against Aspergillus flavus ATCC 204304 at 178.3 uM after 48 hrs by CLSI method; format: functional, organism-based
Aspergillus fumigatus [3] = experiment: Antifungal activity against Aspergillus fumigatus ATCC 204305 after 48 h by CLSI method; conditions: ATCC 204305, 48 h
Trichophyton rubrum [4] = experiment: Antifungal activity against Trichophyton rubrum ATCC MYA-4438 by CLSI method; format: functional, organism-based
How it was run: (§5)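 Growth scraped from 1- to 6-week-old potato dextrose slants and filtered through Miracloth. Diluted in 5% Alamar blue-RPMI 1640 (MOPS pH 7.0) to 2.7 × 10⁴ CFU/ml. Eleven twofold dilutions in duplicate. Fluorescence at 544 nm excitation/590 nm emission read before and after 35°C, 5 days. IC50 fitted from percent growth. MIC taken as no detectable growth; MFC from clear or blue wells plated on PD agar.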

Candida albicans [5] = experiment: Antifungal activity against Candida albicans ATCC 32354 after 48 hrs by CLSI method; format: functional, organism-based; conditions: ATCC 32354, 48 h; how it was run: as §4
Candida albicans [6] = experiment: Antifungal activity against Fluconazole resistant Candida albicans clinical isolate 17 after 48 hrs by CLSI method; format: functional, organism-based; how it was run: as §4
Aspergillus fumigatus [7] = experiment: Antifungal activity against Aspergillus fumigatus ATCC 90906 at 178.3 uM after 48 hrs by CLSI method; format: functional, organism-based
Trichophyton rubrum [8] = experiment: Antifungal activity against Trichophyton rubrum ATCC 10218 by CLSI method; format: functional, organism-based; how it was run: as §5
Candida albicans [9] = experiment: Antifungal activity against Fluconazole resistant Candida albicans isolate 17 at 178.3 uM after 48 hrs by CLSI method; format: functional, organism-based
How it was run: (§6)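 Candida in CLSI broth microdilution. Saline colony suspension set to 1.5 × 10³ CFU/ml (final) in MOPS-buffered RPMI 1640, pH 7.0. Test agent given as twofold serial dilutions in 20% DMSO-saline, duplicate wells. 35°C for 48 h. Growth read as OD530 before and after incubation. Percent inhibition scored at the highest test concentration.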

Candida albicans [10] = experiment: Antifungal activity against Candida albicans ATCC 32354 at 178.3 uM after 48 hrs by CLSI method; format: functional, organism-based; how it was run: as §1
Cryptococcus neoformans [11] = experiment: Antifungal activity against Cryptococcus neoformans ATCC 66031 after 72 hrs by CLSI method; format: functional, organism-based; conditions: ATCC 66031, 72 h
How it was run: (§7)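 SD broth replaced RPMI because growth in RPMI was poor; other CLSI conditions were kept. Inoculum was 1.5 × 10³ CFU/ml from colonies on SD agar, checked by plating. Twofold serial dilutions (11 concentrations) in 20% DMSO-saline were tested in duplicate. OD530 was read before and after incubation at 35°C for 72 h. Percent growth gave IC50; the MIC is the lowest concentration with no detectable growth.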

Aspergillus niger = experiment: Antifungal activity against Aspergillus niger ATCC 16404 at 178.3 uM after 48 hrs by CLSI method; format: functional, organism-based
Vero = experiment: Cytotoxicity against African green monkey Vero cells up to 32 uM by neutral red method; format: cell-based; conditions: chlorocebus sabaeus; how it was run: as §3
Trichophyton rubrum [12] = experiment: Antifungal activity against Trichophyton rubrum ATCC MYA-4438 at 178.3 uM after 5 days by CLSI method; format: functional, organism-based
Candida albicans [13] = experiment: Antifungal activity against Fluconazole resistant Candida albicans clinical isolate 1 after 48 hrs by CLSI method; format: functional, organism-based; how it was run: as §4
Aspergillus fumigatus [14] = experiment: Antifungal activity against Aspergillus fumigatus ATCC 204305 at 178.3 uM after 48 hrs by CLSI method; format: functional, organism-based
Cryptococcus neoformans [15] = experiment: Antifungal activity against Cryptococcus neoformans ATCC 66031 at 178.3 uM after 72 hrs by CLSI method; format: functional, organism-based; how it was run: as §7
Candida albicans [16] = experiment: Antifungal activity against Candida albicans ATCC 60193 after 48 hrs by CLSI method; format: functional, organism-based; conditions: ATCC 60193, 48 h; how it was run: as §4
Candida albicans [17] = experiment: Antifungal activity against Fluconazole resistant Candida albicans isolate 1 at 178.3 uM after 48 hrs by CLSI method; format: functional, organism-based; how it was run: as §6
KB = experiment: Cytotoxicity against human KB cells up to 32 uM by neutral red method; format: cell-based; how it was run: as §3
Candida albicans [18] = experiment: Antifungal activity against Candida albicans ATCC 200955 at 178.3 uM after 48 hrs by CLSI method; format: functional, organism-based; how it was run: as §1
[19] = system: Trichophyton mentagrophytes; experiment: Antifungal activity against Trichophyton mentagrophytes ATCC 9533 by CLSI method; format: functional, organism-based; how it was run: as §5
BT-549 = experiment: Cytotoxicity against human BT549 cells up to 32 uM by neutral red method; format: cell-based; how it was run: as §3
Candida albicans [20] = experiment: Antifungal activity against Candida albicans ATCC 90028 after 48 hrs by CLSI method; format: functional, organism-based; conditions: ATCC 90028, 48 h; how it was run: as §4
[21] = system: Trichophyton mentagrophytes; experiment: Antifungal activity against Trichophyton mentagrophytes ATCC MYA-4439 by CLSI method; format: functional, organism-based; how it was run: as §5
Candida albicans [22] = experiment: Antifungal activity against Candida albicans ATCC 200955 after 48 hrs by CLSI method; format: functional, organism-based; conditions: ATCC 200955, 48 h; how it was run: as §4
Cryptococcus neoformans [23] = experiment: Antifungal activity against Cryptococcus neoformans ATCC 90113 at 178.3 uM after 72 hrs by CLSI method; format: functional, organism-based; how it was run: as §7
Candida parapsilosis = experiment: Antifungal activity against Candida parapsilosis ATCC 22019 at 178.3 uM after 48 hrs by CLSI method; format: functional, organism-based; how it was run: as §2
Candida albicans [24] = experiment: Antifungal activity against Candida albicans ATCC 60193 at 178.3 uM after 48 hrs by CLSI method; format: functional, organism-based; how it was run: as §1
Candida tropicalis [25] = experiment: Antifungal activity against Candida tropicalis ATCC 750 after 48 hrs by CLSI method; format: functional, organism-based; conditions: ATCC 750, 48 h; how it was run: as §2
SK-OV-3 = experiment: Cytotoxicity against human SKOV3 cells up to 32 uM by neutral red method; format: cell-based; how it was run: as §3
LLC-PK1 = experiment: Cytotoxicity against pig LLC-PK1 cells up to 32 uM by neutral red method; format: cell-based, Sus scrofa; how it was run: as §3

Compound: CCCCCCCCCCCC#CCCCCC(=O)O [6-OCTADECYNOIC ACID]
- Activity (Nakaseomyces glabratus): inactive
- Activity (Candida tropicalis [1]): inactive
- Activity (Mus musculus): Non-toxic
- IC50 (Pichia kudriavzevii): 3400 nM
- MIC (Pichia kudriavzevii): 5.6 µM (≈ 1.57 µg/mL)
- Activity (SK-MEL): Non-toxic
- IC50 (Candida albicans [2]): 1000 nM
- MFC (Candida albicans [2]): 5.6 µM (≈ 1.57 µg/mL)
- MIC (Candida albicans [2]): 2.8 µM (≈ 0.785 µg/mL)
- Activity (Aspergillus flavus): inactive
- IC50 (Aspergillus fumigatus [3]): 18700 nM
- MIC (Aspergillus fumigatus [3]): 178 µM (≈ 50 µg/mL)
- IC50 (Trichophyton rubrum [4]): 1800 nM
- MIC (Trichophyton rubrum [4]): 5.6 µM (≈ 1.57 µg/mL)
- IC50 (Candida albicans [5]): 4000 nM
- MIC (Candida albicans [5]): 27.9 µM (≈ 7.82 µg/mL)
- IC50 (Candida albicans [6]): 3600 nM
- MIC (Candida albicans [6]): 16.7 µM (≈ 4.68 µg/mL)
- Activity (Aspergillus fumigatus [7]): inactive
- IC50 (Trichophyton rubrum [8]): 2700 nM
- MFC (Trichophyton rubrum [8]): 11.1 µM (≈ 3.11 µg/mL)
- MIC (Trichophyton rubrum [8]): 5.6 µM (≈ 1.57 µg/mL)
- Activity (Candida albicans [9]): inactive
- Activity (Candida albicans [10]): inactive
- IC50 (Cryptococcus neoformans [11]): 1400 nM
- Activity (Aspergillus niger): inactive
- Activity (Vero): Non-toxic
- Activity (Trichophyton rubrum [12]): inactive
- IC50 (Candida albicans [13]): 4200 nM
- MIC (Candida albicans [13]): 13.9 µM (≈ 3.9 µg/mL)
- Activity (Aspergillus fumigatus [14]): inactive
- Activity (Cryptococcus neoformans [15]): inactive
- IC50 (Candida albicans [16]): 3000 nM
- MIC (Candida albicans [16]): 5.6 µM (≈ 1.57 µg/mL)
- Activity (Candida albicans [17]): inactive
- Activity (KB): Non-toxic
- Activity (Candida albicans [18]): inactive
- IC50 [19]: 1300 nM
- MFC [19]: 2.8 µM (≈ 0.785 µg/mL)
- MIC [19]: 2.1 µM (≈ 0.589 µg/mL)
- Activity (BT-549): Non-toxic
- IC50 (Candida albicans [20]): 2000 nM
- MFC (Candida albicans [20]): 11.1 µM (≈ 3.11 µg/mL)
- MIC (Candida albicans [20]): 2.8 µM (≈ 0.785 µg/mL)
- IC50 [21]: 1200 nM
- MFC [21]: 2.8 µM (≈ 0.785 µg/mL)
- MIC [21]: 2.8 µM (≈ 0.785 µg/mL)
- IC50 (Candida albicans [22]): 1900 nM
- MIC (Candida albicans [22]): 11.1 µM (≈ 3.11 µg/mL)
- Activity (Cryptococcus neoformans [23]): inactive
- Activity (Candida parapsilosis): inactive
- Activity (Candida albicans [24]): inactive
- IC50 (Candida tropicalis [25]): 6300 nM
- MIC (Candida tropicalis [25]): 111 µM (≈ 31.2 µg/mL)
- Activity (SK-OV-3): Non-toxic
- Activity (LLC-PK1): Non-toxic
